# Screens deposited in PubChem by several laboratories.
# XBP1 UPR activ = activators of adaptive arm of unfolded protein response (XBP1). CHO-XBP1 luciferase reporter, IRE1-XBP1 UPR activation, luminescence; percent of tunicamycin response, DMSO as zero. activation, % at 20 µM. hit rate 0.33% among 330,000. AID 463104;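 active = versus positive control, 20 µM dose yields 30% or more activation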;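 also: 100% = tunicamycin at 10 µg/mL and 0% = DMSO only wells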
#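 Signal: luciferase luminescence; Assay system: CHO-XBP1 luciferase reporter cells; Amount: one thousand reporter cells per well; Dosing: 20 µM single concentration, DMSO 1%; Benchmarks: high control tunicamycin 10 µg/mL final, low control DMSO vehicle only; Schedule: 6 h compound exposure at 37 °C, 5% CO2; Evaluation: percent activation relative to tunicamycin reference.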
# Beta cell apopt = beta cell apoptosis inhibition. AID 435005. hit rate 0.8% among 300,000. protection from apoptosis, % (no concentration beside the values). INS-1E cytokine-induced death, ATP luminescence, 48 h; percent of positive-control rescue, neutral wells zero;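 active = Every replicate reaches about 75%, or at least half do and their mean reaches it too, limit read from the data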;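 also: 0% = cytokine-treated negative control wells and 100% = positive control rescue; higher means more ATP so stronger rescue from cytokine killing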
# CSC inhib = blocks cancer stem cells; hit rate 1.1% among 300,000; cancer stem cell-like cells viability, luminescence; inhibition, % at 7.5 µM; in the data active = inhibition above about 75%; tested in HMLE shEcad cells
# Mdm2 MdmX PPI = human Mdm2/MdmX binding inhibition | SaOS-2 split-luciferase Mdm2/MdmX complementation, luminescence | hit rate 3% among 330,000 | AID 485346 | inhibition, % at 8 µM | O15151+Q00987;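 active = inhibition of at least 50% at 8 µM in the primary screen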
# Target sequence (O15151 whole entry, looked up): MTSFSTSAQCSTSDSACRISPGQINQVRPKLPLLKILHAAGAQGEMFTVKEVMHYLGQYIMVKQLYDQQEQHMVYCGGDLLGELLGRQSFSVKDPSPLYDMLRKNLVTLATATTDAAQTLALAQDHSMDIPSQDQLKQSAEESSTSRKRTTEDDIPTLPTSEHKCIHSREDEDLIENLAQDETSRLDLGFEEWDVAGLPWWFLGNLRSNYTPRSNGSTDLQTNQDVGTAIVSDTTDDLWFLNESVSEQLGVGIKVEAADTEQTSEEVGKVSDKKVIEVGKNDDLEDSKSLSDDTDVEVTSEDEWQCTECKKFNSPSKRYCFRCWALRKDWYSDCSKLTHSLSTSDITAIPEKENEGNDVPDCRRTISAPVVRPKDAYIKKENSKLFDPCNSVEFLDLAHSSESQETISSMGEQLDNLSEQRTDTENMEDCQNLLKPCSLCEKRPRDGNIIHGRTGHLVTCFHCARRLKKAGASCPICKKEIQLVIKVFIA
# Target sequence (Q00987 whole entry, looked up): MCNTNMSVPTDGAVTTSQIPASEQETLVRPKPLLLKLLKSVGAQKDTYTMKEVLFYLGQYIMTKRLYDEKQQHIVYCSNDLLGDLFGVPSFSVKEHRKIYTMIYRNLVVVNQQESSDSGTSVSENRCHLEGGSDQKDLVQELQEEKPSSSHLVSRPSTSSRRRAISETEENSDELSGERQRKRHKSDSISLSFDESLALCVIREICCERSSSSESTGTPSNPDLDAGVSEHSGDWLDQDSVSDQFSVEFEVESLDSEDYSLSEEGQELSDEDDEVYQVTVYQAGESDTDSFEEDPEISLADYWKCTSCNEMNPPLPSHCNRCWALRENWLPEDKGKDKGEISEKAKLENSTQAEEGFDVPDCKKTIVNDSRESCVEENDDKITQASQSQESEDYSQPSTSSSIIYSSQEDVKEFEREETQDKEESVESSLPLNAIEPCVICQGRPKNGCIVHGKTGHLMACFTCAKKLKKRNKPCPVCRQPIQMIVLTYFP
# CHOP UPR activ = apoptotic UPR (CHOP) activation | CHO-CHOP luciferase reporter, luminescence; percent of tunicamycin response over DMSO baseline | hit rate 0.34% among 330,000 | AID 449763 | activation, % at 10 µM;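 active = at 10 µM dose, activation of 40% or more, normalized to positive control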;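 also: 100% = tunicamycin at 10 µg/mL and 0% = DMSO alone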
#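 measured by = luciferase luminescence | assay system = CHO-CHOP cells, stable luciferase reporter of PERK-eIF2a-CHOP signalling | amount = 500 reporter cells seeded per well | timing = 6 h compound exposure at 37 °C after overnight seeding | controls = positive tunicamycin 10 µg/mL, negative DMSO alone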
# SKKanGAS inh = blocks kanamycin growth of S. pyogenes SKKanGAS strain | BacTiter-Glo, 6 h | inhibition, % at 7.5 µM | hit rate 1.3% among 300,000;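 active = mean replicate score, as percent of positive control median, at least 50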;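 also: strain carries kanamycin resistance gene driven by streptokinase promoter and grows in 40 µg/ml kanamycin; loss of luminescence reflects streptokinase promoter inhibition or plain growth inhibition; 0% = median of DMSO wells and 100% = positive control at its reference dose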
# Mdm2-MdmX conf = confirmation of human Mdm2/MdmX interaction inhibitors; hit rate 55% among 10,000; shares compounds with Mdm2 MdmX PPI; inhibition, % at 8 µM; Mdm2-MdmX binding, luminescent assay; in the data active = inhibition above about 40%
# Full FLuc ctr = inhibits full-length luciferase, flagging false Mdm2/MdmX hits. shares compounds with Mdm2 MdmX PPI. SaOS-2 full-length luciferase counterscreen, luminescence. inhibition, % at 8 µM. hit rate 77% among 6,200. AID 504607;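 active = mean inhibition at 8 µM reaching about 37%, which flags the compound as non-specific, limit read from the data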;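 also: p53-null SaOS-2 cells with luciferase driven by a doxycycline-inducible promoter; compound on cells about two nights before reading with doxycycline added after day one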
# Numbers without * were called inactive; ? = inconclusive; nt = not tested or not shown. Shown are actives, neighbours in structure and some others; about 4.8% of the full set was active somewhere.
SMILES,XBP1 UPR activ,Beta cell apopt,CSC inhib,Mdm2 MdmX PPI,CHOP UPR activ,SKKanGAS inh,Mdm2-MdmX conf,Full FLuc ctr
COc1ccc(C2CC(c3ccccc3)=NN2c2ccc(S(N)(=O)=O)cc2)cc1 (stereo not drawn),-2,6,-14,42,3,?,nt,nt
CCCN1CCN(C(=O)c2oc3c(Cl)cccc3c2C)CC1,4,-6,-10,4,1,-3,nt,nt
Cc1ccc2nc(-c3ccccc3)cc(C(=O)N(C)CC(=O)Nc3ccccc3Br)c2c1,0,9,nt,53*,4,3,28,nt
COc1ccc(NC(=S)NNC(=S)Nc2cccc(C(F)(F)F)c2)cc1,1,23,68,27,0,7,nt,nt
COc1cccc(-c2nc(SC)nc3sc(C(=O)NC(C)(C)C)c(N)c23)c1,-3,4,32,0,-1,16,nt,nt
Cc1ccc(/C=C2\SC(=S)N(CCCC(=O)Nc3cccnc3)C2=O)cc1,-7,nt,0,92*,-6,3,72*,5
O=C1C(=C2SCCCS2)CC/C1=C\c1ccc(F)cc1,-9,8,36,82*,-12,16,81*,26
CCCN(CCC)Cc1c(C(=O)N/N=C/c2c[nH]c3ccccc23)nnn1-c1nonc1N,-2,5,nt,-14,2,10,nt,nt
CC(C)n1ncc2c(C(=O)NCC(=O)Nc3ccccc3Br)cc(C3CC3)nc21,-2,5,nt,8,3,nt,nt,nt
Cc1cccc(NC(=O)Cn2cnc3c(oc4ccccc43)c2=O)c1C,-1,-3,-8,64*,2,0,0,nt
CCN(CC)CCNC(=O)c1cc2c(=O)n(CC)c3ccccc3c2s1,6,1,-12,47,-1,-2,nt,nt
COc1ccc(C[C@H]2CN3C(=NC[C@@H]3C(C)C)N2CCNC(=O)c2ccc(C)c(Br)c2)cc1,3,27,16,64*,1,-2,32,nt
NNc1nc2c(-c3cccc(C(F)(F)F)c3)nnn2c2ccccc12,1,26,50,56*,3,15,22,nt
CC1(C)C(=O)N(CCN2CCC(C(=O)c3ccc(F)cc3)CC2)c2ccccc21,-5,-4,30,28,-2,nt,nt,nt
O=c1oc2ccccc2cc1-c1csc(Nc2nc3c(F)cccc3s2)n1,2,nt,48,70*,2,11,70*,107*
COc1ccc(C2CC(c3cccs3)=NN2C(=O)CSC2=NCCS2)cc1 (stereo not drawn),-1,-2,19,54*,5,?,14,nt
COc1ccccc1NNC(=O)c1cc(C(C)(C)C)nn1Cc1ccccc1,-4,-1,30,-11,5,-5,nt,nt
COc1cc(C#Cc2c(-c3cncn3C)n(C)c3ccc(-c4ccc(OC)c(OC)c4)cc23)cc(OC)c1,4,13,49,52*,5,nt,23,nt
OC(COc1ccc(CNCCc2ccc(C(F)(F)F)cc2)cc1)CN1CCCCC1 (stereo not drawn),1,6,16,100*,1,16,99*,53*
CC(=O)NNc1nc(-c2ccccc2)cs1,-2,-3,1,7,2,23,nt,nt
Cc1ccc(C(=O)N/C(=C\c2ccc(-c3cccc([N+](=O)[O-])c3)o2)C(=O)NCCCN2CCOCC2)cc1,-4,10,13,51*,0,2,14,nt
O=C(c1ccc(Cl)c(Cl)c1)N1CCC(=O)N(C(COCc2ccccc2)Cc2ccccc2)CC1 (stereo not drawn),-5,-1,38,61*,1,18,48*,90*
Cc1cccc(N=C2NN=C(c3ccccc3F)CS2)c1C,-1,-5,-11,-62,3,-4,nt,nt
CCS(=O)(=O)c1ccc(OC)c(N=Nc2ccc(O)c3ncccc23)c1,0,108*,-4,71*,-1,23,54*,50*
C/C=C/c1cc(CN2CCN(c3ccccc3)CC2)c(O)c(OC)c1,-2,5,22,82*,0,0,45*,83*
SMILES,XBP1 UPR activ,Beta cell apopt,CSC inhib,Mdm2 MdmX PPI,CHOP UPR activ,SKKanGAS inh,Mdm2-MdmX conf,Full FLuc ctr
COc1cc(O)cc(O)c1C(=O)/C=C/c1ccccc1,-3,1,34,52*,6,5,29,nt
COc1cc(C2C(C#N)=C(N)Oc3cc(N(C)C)ccc32)cc2c1OCO2 (stereo not drawn),25,69,52,78*,1,-4,64*,112*
COc1cc(C2CC(=O)c3c(ccc4ccccc34)N2)ccc1O (stereo not drawn),0,-3,8,10,-2,0,nt,nt
O=C(NCc1ccccc1)c1nc(S(=O)(=O)Cc2ccccc2)ncc1Cl,-11,-10,52,74*,105*,-9,67*,4
CC(=O)c1cccc(CN(C)CC2CCCN(CCc3ccccc3C)C2)c1 (stereo not drawn),-3,-3,12,8,-3,3,nt,nt
CCN(CC)C(=O)CSc1nc2ccccc2c(=O)n1-c1cccc(OC)c1,1,-3,-10,-13,2,3,nt,nt
CCn1c(O)c(/C=C2\C=NN=C2c2ccc(C)cc2)sc1=S,4,10,-8,82*,24,-1,63*,97*
O=C(NNc1ccc([N+](=O)[O-])cc1)Nc1ccccc1,-2,2,11,-33,1,4,nt,nt
COc1ccc(Nc2cc(Nc3ccccc3)ncn2)cc1,4,-6,7,-47,6,-4,nt,nt
O=C(c1ccc(-c2cccc(C(F)(F)F)c2)o1)N1CCCC(C(F)(F)F)C1 (stereo not drawn),-4,-10,11,-15,4,-5,nt,nt
O=C(COc1ccc(F)cc1Br)NCCCN1CCCC1=O,0,0,-18,16,-1,nt,nt,nt
CC(=O)N1c2ccc3ccccc3c2C2C=CCC2C1c1ccc(Br)cc1 (stereo not drawn),nt,-1,16,nt,nt,nt,nt,nt
Cn1c(C(=O)NCCCN2CCOCC2)cc2c(=O)n(C)c3ccccc3c21,3,5,11,0,0,2,nt,nt
